In brackets after ≈: the same amount, converted by molar mass.
Tests used:
Type in all cases: functional
[1] = test system: Streptococcus pneumoniae; experiment: Antimicrobial activity against Streptococcus pneumoniae isolate 1394 by agar dilution method
[2] = test system: Streptococcus pneumoniae; experiment: Antimicrobial activity against penicillin-susceptible Streptococcus pneumoniae by agar dilution method
[3] = test system: Streptococcus pneumoniae; experiment: Antimicrobial activity against Streptococcus pneumoniae isolate 1384 by agar dilution method
Method in brief: (§1)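 Agar dilution MIC on Mueller-Hinton agar with 5% sheep blood, inocula 10^4 CFU/spot; amoxicillin-clavulanate combined 1:2; S. pneumoniae ATCC 49619 quality control each run.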

[4] = test system: Streptococcus pneumoniae; experiment: Antimicrobial activity against Streptococcus pneumoniae isolate 3455 by agar dilution method
[5] = test system: Streptococcus pneumoniae; experiment: Antimicrobial activity against Streptococcus pneumoniae isolate 2874 by agar dilution method; method in brief: as §1
[6] = test system: Streptococcus pneumoniae; experiment: Antimicrobial activity against Streptococcus pneumoniae 11 by time-kill analysis
Method in brief: (§2)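 Time-kill in cation-adjusted Mueller-Hinton broth with 5% lysed horse blood; inocula 5 × 105 to 5 × 10^6 CFU/ml; drugs at MIC, 2× and 4× MIC; 35°C shaking water bath; viable counts at 0, 3, 6, 12, 24 h. Bactericidal = ≥3 log10 CFU/ml (99.9%) drop from original inoculum; 90%/99%/99.9% killing scored per strain.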

[7] = test system: Streptococcus pneumoniae; experiment: Antimicrobial activity against Streptococcus pneumoniae isolate 3791 by agar dilution method; method in brief: as §1
[8] = test system: Streptococcus pneumoniae; experiment: Antimicrobial activity against Streptococcus pneumoniae isolate 2686 by agar dilution method; method in brief: as §1
[9] = test system: Streptococcus pneumoniae; experiment: Antimicrobial activity against Streptococcus pneumoniae isolate 3374 by agar dilution method; method in brief: as §1
[10] = test system: Streptococcus pneumoniae; experiment: Antimicrobial activity against Streptococcus pneumoniae 5 by time-kill analysis
Method in brief: as §2, with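 “12 and” for “12,”, “if” for “=”, “reduction” for “drop”, “90% and 99%” for “90%/99%/99.9%”, “also scored.” for “scored per strain.”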

[11] = test system: Streptococcus pneumoniae; experiment: Antimicrobial activity against Streptococcus pneumoniae 7 by time-kill analysis; method in brief: as §2
[12] = test system: Streptococcus pneumoniae; experiment: Antimicrobial activity against Streptococcus pneumoniae isolate 37 by agar dilution method; method in brief: as §1
[13] = test system: Streptococcus pneumoniae; experiment: Antimicrobial activity against penicillin-resistant Streptococcus pneumoniae by agar dilution method; method in brief: as §1
[14] = test system: Streptococcus pneumoniae; experiment: Antimicrobial activity against Streptococcus pneumoniae isolate 33 by agar dilution method; method in brief: as §1
[15] = test system: Streptococcus pneumoniae; experiment: Antimicrobial activity against Streptococcus pneumoniae isolate 3458 by agar dilution method
[16] = test system: Streptococcus pneumoniae; experiment: Antimicrobial activity against Streptococcus pneumoniae isolate 1147 by agar dilution method; method in brief: as §1
[17] = test system: Streptococcus pneumoniae; experiment: Antimicrobial activity against Streptococcus pneumoniae isolate 3260 by agar dilution method
[18] = test system: Streptococcus pneumoniae; experiment: Antimicrobial activity against Streptococcus pneumoniae 9 by time-kill analysis
Method in brief: as §2, with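 “12 and” for “12,”, “if” for “=”, “reduction” for “drop”, “90% and 99%” for “90%/99%/99.9%”, “also scored.” for “scored per strain.”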

[19] = test system: Streptococcus pneumoniae; experiment: Antimicrobial activity against Streptococcus pneumoniae 8 by time-kill analysis; method in brief: as §2
[20] = test system: Streptococcus pneumoniae; experiment: Antimicrobial activity against Streptococcus pneumoniae isolate 3346 by agar dilution method
[21] = test system: Streptococcus pneumoniae; experiment: Antimicrobial activity against Streptococcus pneumoniae isolate 3412 by agar dilution method; method in brief: as §1
[22] = test system: Streptococcus pneumoniae; experiment: Antimicrobial activity against Streptococcus pneumoniae isolate 1146 by agar dilution method; method in brief: as §1
[23] = test system: Streptococcus pneumoniae; experiment: Antimicrobial activity against Streptococcus pneumoniae isolate 3587 by agar dilution method
[24] = test system: Streptococcus pneumoniae; experiment: Antimicrobial activity against Streptococcus pneumoniae 10 by time-kill analysis; method in brief: as §2
[25] = test system: Streptococcus pneumoniae; experiment: Antimicrobial activity against Streptococcus pneumoniae isolate 24 by agar dilution method
[26] = test system: Streptococcus pneumoniae; experiment: Antimicrobial activity against Streptococcus pneumoniae isolate 1564 by agar dilution method
[27] = test system: Streptococcus pneumoniae; experiment: Antimicrobial activity against penicillin-intermediate Streptococcus pneumoniae by agar dilution method
[28] = test system: Streptococcus pneumoniae; experiment: Antimicrobial activity against Streptococcus pneumoniae isolate 2880 by agar dilution method; method in brief: as §1
[29] = test system: Streptococcus pneumoniae; experiment: Antimicrobial activity against Streptococcus pneumoniae isolate 4755 by agar dilution method; method in brief: as §1
[30] = test system: Streptococcus pneumoniae; experiment: Antimicrobial activity against Streptococcus pneumoniae isolate 3263 by agar dilution method
[31] = test system: Streptococcus pneumoniae; experiment: Antimicrobial activity against Streptococcus pneumoniae isolate 2688 by agar dilution method; method in brief: as §1
[32] = test system: Streptococcus pneumoniae; experiment: Antimicrobial activity against Streptococcus pneumoniae 3 by time-kill analysis; method in brief: as §2
[33] = test system: Streptococcus pneumoniae; experiment: Antimicrobial activity against Streptococcus pneumoniae 6 by time-kill analysis; method in brief: as §2
[34] = test system: Streptococcus pneumoniae; experiment: Antimicrobial activity against Streptococcus pneumoniae isolate 4747 by agar dilution method; method in brief: as §1
[35] = test system: Streptococcus pneumoniae; experiment: Antimicrobial activity against Streptococcus pneumoniae 1 by time-kill analysis
Method in brief: as §2, with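 “12 and” for “12,”, “if” for “=”, “reduction” for “drop”, “90% and 99%” for “90%/99%/99.9%”, “also scored.” for “scored per strain.”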

[36] = test system: Streptococcus pneumoniae; experiment: Antimicrobial activity against Streptococcus pneumoniae 19A by agar dilution method; method in brief: as §1
[37] = test system: Streptococcus pneumoniae; experiment: Antimicrobial activity against Streptococcus pneumoniae isolate 3481 by agar dilution method; method in brief: as §1
[38] = test system: Streptococcus pneumoniae; experiment: Antimicrobial activity against Streptococcus pneumoniae isolate 2617 by agar dilution method; method in brief: as §1
[39] = test system: Streptococcus pneumoniae; experiment: Antimicrobial activity against Streptococcus pneumoniae isolate 1397 by agar dilution method; method in brief: as §1
[40] = test system: Streptococcus pneumoniae; experiment: Antimicrobial activity against Streptococcus pneumoniae isolate 3275 by agar dilution method; method in brief: as §1
[41] = test system: Streptococcus pneumoniae; experiment: Antimicrobial activity against Streptococcus pneumoniae 4 by time-kill analysis; method in brief: as §2
[42] = test system: Streptococcus pneumoniae; experiment: Antimicrobial activity against Streptococcus pneumoniae isolate 1424 by agar dilution method; method in brief: as §1
[43] = test system: Streptococcus pneumoniae; experiment: Antimicrobial activity against Streptococcus pneumoniae isolate 1055 by agar dilution method
[44] = test system: Streptococcus pneumoniae; experiment: Antimicrobial activity against Streptococcus pneumoniae isolate 3282 by agar dilution method
[45] = test system: Streptococcus pneumoniae; experiment: Antimicrobial activity against Streptococcus pneumoniae 2 by time-kill analysis; method in brief: as §2
[46] = test system: Streptococcus pneumoniae; experiment: Antimicrobial activity against Streptococcus pneumoniae isolate 3681 by agar dilution method; method in brief: as §1
[47] = test system: Streptococcus pneumoniae; experiment: Antimicrobial activity against Streptococcus pneumoniae 12 by time-kill analysis; method in brief: as §2

SMILES: CC[C@H]1OC(=O)[C@H](C)[C@@H](O[C@H]2C[C@@](C)(OC)[C@@H](O)[C@H](C)O2)[C@H](C)[C@@H](O[C@@H]2O[C@H](C)C[C@H](N(C)C)[C@H]2O)[C@](C)(O)C[C@@H](C)CN(C)[C@H](C)[C@@H](O)[C@]1(C)O [AZITHROMYCIN]
- MIC [1]: > 64 µg/mL
- MIC50 [2]: 2 µg/mL (≈ 2.67 µM)
- MIC90 [2]: > 64 µg/mL
- MIC [3]: > 64 µg/mL
- MIC [4]: > 64 µg/mL
- MIC [5]: > 64 µg/mL
- MIC [6]: > 64 µg/mL
- MIC [7]: > 64 µg/mL
- MIC [8]: > 64 µg/mL
- MIC [9]: > 64 µg/mL
- MIC [10]: > 64 µg/mL
- MIC [11]: > 64 µg/mL
- MIC [12]: > 64 µg/mL
- MIC50 [13]: 0.125 µg/mL (≈ 0.167 µM)
- MIC [14]: 0.125 µg/mL (≈ 0.167 µM)
- MIC [15]: > 64 µg/mL
- MIC [16]: 2 µg/mL (≈ 2.67 µM)
- MIC [17]: > 64 µg/mL
- MIC [18]: 0.06 µg/mL (≈ 0.0801 µM)
- MIC [19]: 4 µg/mL (≈ 5.34 µM)
- MIC [20]: > 64 µg/mL
- MIC [21]: > 64 µg/mL
- MIC [22]: 2 µg/mL (≈ 2.67 µM)
- MIC [23]: > 64 µg/mL
- MIC [24]: 0.03 µg/mL (≈ 0.0401 µM)
- MIC [25]: > 64 µg/mL
- MIC [26]: > 64 µg/mL
- MIC50 [27]: 2 µg/mL (≈ 2.67 µM)
- MIC90 [27]: > 64 µg/mL
- MIC [28]: > 64 µg/mL
- MIC [29]: > 64 µg/mL
- MIC [30]: > 64 µg/mL
- MIC [31]: > 64 µg/mL
- MIC [32]: 4 µg/mL (≈ 5.34 µM)
- MIC [33]: 0.06 µg/mL (≈ 0.0801 µM)
- MIC [34]: > 64 µg/mL
- MIC [35]: > 64 µg/mL
- MIC50 [36]: > 64 µg/mL
- MIC90 [36]: > 64 µg/mL
- MIC [37]: > 64 µg/mL
- MIC [38]: 0.125 µg/mL (≈ 0.167 µM)
- MIC [39]: > 64 µg/mL
- MIC [40]: > 64 µg/mL
- MIC [41]: 0.06 µg/mL (≈ 0.0801 µM)
- MIC [42]: > 64 µg/mL
- MIC [43]: > 64 µg/mL
- MIC [44]: > 64 µg/mL
- MIC [45]: 0.06 µg/mL (≈ 0.0801 µM)
- MIC [46]: 0.125 µg/mL (≈ 0.167 µM)
- MIC [47]: 0.12 µg/mL (≈ 0.16 µM)

— ChEMBL document CHEMBL1649446, “Comparative antipneumococcal activities of sulopenem and other drugs” (2009)
